IC50 data for 42 molecules are collected here from ChEMBL document CHEMBL5030525, “Design, synthesis and antitumor activity evaluation of trifluoromethyl-substituted pyrimidine derivatives” (Bioorg Med Chem Lett, 2021).

pIC50: −log10 of the molar value.

Common to all, as to type: functional, cell-based
The test system of one assay is MCF7. The assay can be described thus: Antiproliferative activity against human MCF7 cells assessed as inhibition of cell growth measured after 72 hrs by MTT assay. The note with it: MCF7, 72 h. In a few lines:
(§1)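 Cells in log phase were seeded at 3000–5000 per well and cultured 24 h at 37 °C, then exposed to a range of compound concentrations in fresh medium for 72 h. MTT was added and incubated 4 h at 37 °C, formazan was dissolved in DMSO, and absorbance was read at 490 nm. IC50 was taken from survival rate, as mean ± SD of three independent experiments. Stocks were 10 mM in DMSO.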
(Formazan colour is commonly taken as a measure of viable cells.)

The subject of another assay is PC-3. The assay can be described thus: Antiproliferative activity against human PC-3 cells assessed as inhibition of cell growth measured after 72 hrs by MTT assay. The note with it: PC-3, 72 h. In a few lines: as §1
For the next assay, the system named is MGC-803. The assay can be described thus: Antiproliferative activity against human MGC-803 cells assessed as inhibition of cell growth measured after 72 hrs by MTT assay. The note with it: MGC-803, 72 h. Summed up:
as §1

A further assay has as its system NCI-H1975. The assay is described as follows: Antiproliferative activity against human NCI-H1975 cells assessed as inhibition of cell growth measured after 72 hrs by MTT assay. The note with it: NCI-H1975, 72 h. In a few lines:
as §1

`C=CC(=O)Nc1cccc(Nc2cc(C(F)(F)F)nc(SCC3CC3)n2)c1`: the pIC50 (commonly the IC50 on a negative log10 scale, so that one unit is a factor of ten) is 4.85 in the assay on MCF7, 4.90 with PC-3, 4.41 in the assay with MGC-803 and 4.72 with NCI-H1975.
In the case of `Nc1cccc(Nc2cc(C(F)(F)F)nc(SCc3ccc(C(F)(F)F)cc3)n2)c1`, the pIC50 was 4.87 in the assay with MCF7, 4.64 with PC-3, 5.05 with MGC-803 and 4.63 in the assay with NCI-H1975.
Taken in the same sequence, the figures for `C=CC(=O)Nc1cccc(Nc2cc(C(F)(F)F)nc(SCc3ccccc3Cl)n2)c1` were 4.93, 4.87, 4.55 and 4.88.
Consider `CN1CCN(c2cc(C(F)(F)F)nc(SCc3ccc(C(F)(F)F)cc3)n2)CC1`, for which the pIC50 in the assay on MCF7 is 4.52; in the assay on PC-3, 4.46; in the assay with MGC-803, 4.80; in the assay on NCI-H1975, 4.62.
Taken in the same sequence, the figures for `COc1cc(Nc2cc(C(F)(F)F)nc(SCc3ccc(C(F)(F)F)cc3)n2)cc(OC)c1OC` were 4.96, 4.71, 4.81 and 5.00.
As to `CCN1CCN(c2cc(C(F)(F)F)nc(SCc3ccc(C(F)(F)F)cc3)n2)CC1`, the pIC50 in the assay on MCF7 was 4.66; in the assay on PC-3, 4.57; in the assay with MGC-803 it was 4.59; in the assay with NCI-H1975, 4.82.
For `C=CC(=O)Nc1cccc(Nc2cc(C(F)(F)F)nc(SCC3CCOCC3)n2)c1` the same measures were 4.75, 5.05, 4.55 and 4.79.
`C=CC(=O)Nc1cccc(Nc2cc(C(F)(F)F)nc(SCc3cccc(C(F)(F)F)c3)n2)c1`: the pIC50 was 4.91 in the assay on MCF7, 5.23 with PC-3, 4.73 with MGC-803 and 5.29 with NCI-H1975.
With `C=CC(=O)Nc1cccc(Nc2cc(C(F)(F)F)nc(SCC3CCCO3)n2)c1` (stereo not drawn), the pIC50 in the assay on MCF7 is 4.74; in the assay with PC-3, 4.89; in the assay on MGC-803 it was 4.43; with NCI-H1975, 4.75.
Taken in the same sequence, the figures for `Fc1ccc(Nc2cc(C(F)(F)F)nc(SCc3ccc(C(F)(F)F)cc3)n2)cc1` were less than 4.30, 4.85, 4.72 and 4.76.
As for `C=CC(=O)Nc1cccc(Nc2cc(C(F)(F)F)nc(SCc3ccc(F)cc3)n2)c1`, the pIC50 was 4.83 with MCF7, 5.04 with PC-3, 5.03 with MGC-803 and 4.99 in the assay on NCI-H1975.
Regarding `Fc1ccc(Nc2cc(C(F)(F)F)nc(SCc3ccc(C(F)(F)F)cc3)n2)cc1Cl`, the pIC50 is less than 4.30 in the assay on MCF7, 4.46 with PC-3, 4.38 in the assay on MGC-803 and 4.66 with NCI-H1975.
For `C=CC(=O)Nc1cccc(Nc2cc(C(F)(F)F)nc(SCc3ccccc3F)n2)c1` the same measures were 4.51, 5.06, 4.87 and 4.81.
In the case of `COc1ccc(Nc2cc(C(F)(F)F)nc(SCc3ccc(C(F)(F)F)cc3)n2)cc1`, the pIC50 in the assay with MCF7 is 4.65; in the assay on PC-3, 4.45; with MGC-803 it was 5.06; in the assay with NCI-H1975, 4.86.
In the case of `C=CC(=O)Nc1cccc(Nc2cc(C(F)(F)F)nc(SCc3ccc(C)cc3)n2)c1`, the pIC50 in the assay with MCF7 is 4.59; in the assay on PC-3, 4.75; with MGC-803, 4.73; in the assay on NCI-H1975, 4.82.
On to `FC(F)(F)c1ccc(CSc2nc(Sc3nnnn3-c3ccccc3)cc(C(F)(F)F)n2)cc1`, for which the pIC50 in the assay with MCF7 is 4.40; with PC-3 it was 4.34; in the assay on MGC-803, 4.91; in the assay with NCI-H1975, 4.61.
For `C=CC(=O)Nc1cccc(Nc2cc(C(F)(F)F)nc(SCc3cccc(C)c3)n2)c1`, the pIC50 with MCF7 was 4.57; with PC-3, 5.04; in the assay on MGC-803, 4.90; with NCI-H1975, 4.88.
In the case of `FC(F)(F)c1ccc(CSc2nc(SC3=NCCS3)cc(C(F)(F)F)n2)cc1`, the pIC50 in the assay on MCF7 was 4.35; with PC-3, 4.39; with MGC-803, 4.61; in the assay with NCI-H1975, 4.62.
Taken in the same sequence, the figures for `C=CC(=O)Nc1cccc(Nc2cc(C(F)(F)F)nc(SCc3ccccc3)n2)c1` were 4.72, 4.85, 4.65 and 4.66.
On to `C=CC(=O)Nc1cccc(Nc2cc(C(F)(F)F)nc(SCc3ccc(OC)cc3)n2)c1`, for which the pIC50 in the assay with MCF7 was 5.12; with PC-3, 4.80; in the assay with MGC-803, 4.82; in the assay on NCI-H1975 it was 4.99.
For `CC(C)(C)OC(=O)N1CCN(c2cc(C(F)(F)F)nc(SCc3ccc(C(F)(F)F)cc3)n2)CC1` the same measures were less than 4.30, 4.39, 4.65 and less than 4.30.
For `Cc1nnc(Sc2cc(C(F)(F)F)nc(SCc3ccc(C(F)(F)F)cc3)n2)s1` the same measures were less than 4.30, less than 4.30, 4.94 and 5.51.
`C=CC(=O)Nc1cccc(Nc2cc(C(F)(F)F)nc(SCc3cccc(F)c3)n2)c1`: the pIC50 is 4.64 in the assay on MCF7, 5.07 in the assay with PC-3, 5.15 in the assay with MGC-803 and 4.86 in the assay with NCI-H1975.
For the molecule `C=CC(=O)Nc1cccc(Nc2cc(C(F)(F)F)nc(SCc3c(Cl)cccc3Cl)n2)c1`, the pIC50 in the assay on MCF7 is 5.02; with PC-3, 4.84; with MGC-803, 4.46; with NCI-H1975 it was 5.04.
Taken in the same sequence, the figures for `FC(F)(F)c1ccc(CSc2nc(Nc3ccc(Cl)cc3Cl)cc(C(F)(F)F)n2)cc1` were less than 4.30, 4.53, 4.45 and 4.47.
For `C=CC(=O)Nc1cccc(Nc2cc(C(F)(F)F)nc(SCc3cnc(Cl)s3)n2)c1` the same measures were 4.97, 4.94, 4.42 and 4.96.
On to `C=CC(=O)Nc1cccc(Nc2cc(C(F)(F)F)nc(SCc3ccccc3Br)n2)c1`, for which the negative logarithm of the IC50 (pIC50) in the assay with MCF7 is 4.70; with PC-3, 5.09; with MGC-803 it was 4.51; in the assay on NCI-H1975, 5.02.
For `FC(F)(F)c1ccc(CSc2nc(Sc3ccccn3)cc(C(F)(F)F)n2)cc1` the same measures were 4.36, 4.60, less than 4.30 and 4.62.
Taken in the same sequence, the figures for `FC(F)(F)c1ccc(CSc2nc(Sc3ncc(-c4ccncc4)s3)cc(C(F)(F)F)n2)cc1` were 5.00, 5.13, 5.24 and 4.78.
In the case of `C=CC(=O)Nc1cccc(Nc2cc(C(F)(F)F)nc(SCc3cccc(OC)c3)n2)c1`, the pIC50 was 5.05 with MCF7, 4.94 in the assay with PC-3, 4.49 in the assay with MGC-803 and 5.02 in the assay on NCI-H1975.
With `FC(F)(F)c1ccc(CSc2nc(N3CCOCC3)cc(C(F)(F)F)n2)cc1`, the pIC50 in the assay on MCF7 was less than 4.30; in the assay on PC-3 it was 4.39; in the assay with MGC-803 it was less than 4.30; in the assay with NCI-H1975, less than 4.30.
With `C=CC(=O)Nc1cccc(Nc2cc(C(F)(F)F)nc(SCc3ccccc3C(F)(F)F)n2)c1`, the pIC50 was 4.76 in the assay with MCF7, 5.10 in the assay on PC-3, 4.57 with MGC-803 and 5.18 in the assay with NCI-H1975.
Take `C=CC(=O)Nc1cccc(Nc2cc(C(F)(F)F)nc(SCc3ccccc3OC)n2)c1`: the pIC50 is 4.66 in the assay on MCF7, 5.00 in the assay on PC-3, 4.49 in the assay on MGC-803 and 5.19 in the assay with NCI-H1975.
On to `FC(F)(F)c1ccc(CSc2nc(Nc3nnn[nH]3)cc(C(F)(F)F)n2)cc1`, for which the pIC50 with MCF7, in the assay with PC-3, in the assay on MGC-803 and in the assay on NCI-H1975 was less than 4.30 each time.
Regarding `FC(F)(F)c1ccc(CSc2nc(N3CCSCC3)cc(C(F)(F)F)n2)cc1`, the pIC50 is less than 4.30 with MCF7, 4.33 in the assay with PC-3, 4.36 in the assay with MGC-803 and less than 4.30 with NCI-H1975.
For the molecule `C=CC(=O)Nc1cccc(Nc2cc(C(F)(F)F)nc(SCc3ccc(Br)cc3)n2)c1`, the pIC50 is 4.93 in the assay on MCF7, 5.20 with PC-3, 4.53 in the assay on MGC-803 and 5.19 in the assay on NCI-H1975.
For the molecule `C=CC(=O)Nc1cccc(Nc2cc(C(F)(F)F)nc(SCc3ccc(Cl)cc3Cl)n2)c1`, the pIC50 in the assay with MCF7 was 5.20; in the assay with PC-3 it was 5.18; in the assay on MGC-803, 4.73; with NCI-H1975, 4.82.
Taken in the same sequence, the figures for `C=CC(=O)Nc1cccc(Nc2cc(C(F)(F)F)nc(SCc3cccc(Br)c3)n2)c1` were 4.85, 5.13, 4.64 and 5.13.
Taken in the same sequence, the figures for `COc1ccc(Nc2cc(C(F)(F)F)nc(SCc3ccc(C(F)(F)F)cc3)n2)cn1` were 4.43, 4.62, 4.91 and 5.20.
Taken in the same sequence, the figures for `C=CC(=O)Nc1cccc(Nc2cc(C(F)(F)F)nc(SCC3CCCCC3)n2)c1` were 4.95, 4.90, 4.47 and 4.74.
Regarding `FC(F)(F)c1ccc(CSc2nc(N3CCN(c4ccccn4)CC3)cc(C(F)(F)F)n2)cc1`, the pIC50 in the assay on MCF7 is less than 4.30; in the assay with PC-3, less than 4.30; with MGC-803, 4.63; with NCI-H1975 it was 4.76.
Take `FC(F)(F)c1ccc(CSc2nc(Sc3ncccn3)cc(C(F)(F)F)n2)cc1`: the pIC50 in the assay with MCF7 is less than 4.30; with PC-3, less than 4.30; with MGC-803, 4.54; with NCI-H1975 it was 4.85.
